According to ChEMBL document CHEMBL1135512 (J Med Chem, 2002):

Columns and labels:
[1] = Partition coefficient (logD7.0); assay type: physicochemical; conditions: octanol/water, pH 7; read-out: logD
Plasmodium falciparum [2] = experiment: Percent reversal against Plasmodium falciparum W2 at 1 uM DEEA; assay type: functional
[3] = Partition coefficient (logP); assay type: physicochemical; conditions: octanol/water; read-out: logP
[4] = Dissociation constant (pKa); assay type: physicochemical
Plasmodium falciparum [5] = experiment: In vitro inhibitory activity against multidrug-resistant Plasmodium falciparum W2 Indochina; assay type: functional, organism-based; conditions: Plasmodium falciparum
Outline: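 Clone W2 (Indochina), sorbitol-synchronized, was grown in RPMI 1640 with 10% human serum, 25 mM HEPES and 25 mM NaHCO3, at final parasitemia 0.5% and hematocrit 1.5%. The drug was present for 48 h at 37 °C under 10% O2/6% CO2/84% N2. Growth was read as 3H-hypoxanthine uptake (1 μCi/well). IC50 came from nonlinear regression of log-dose/response as the geometric mean with 95% CI.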

[6] = In vitro hemolytic concentration on uninfected erythrocytes.; assay type: functional, Homo sapiens
Outline: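 Washed A+ human erythrocytes were held at 1.5% hematocrit in RPMI 1640 with 10% human serum, 25 mM HEPES and 25 mM NaHCO3. Drug (2 mM to 1 μM final, triplicate) was added for 42 h at 37 °C under 10% O2/6% CO2. Released hemoglobin in supernatant was measured with TMB/H2O2 at 455 nm. HC50 is relative to 5% saponin lysis, by nonlinear regression.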

Plasmodium falciparum [7] = experiment: Accumulation coefficient of chloroquine at 1 um-10 uM of DEEA against Plasmodium falciparum W2;Range is from 14-15; assay type: functional
Outline: (§1)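 W2 infected erythrocytes were suspended in RPMI 1640 with 25 mM HEPES and 25 mM NaHCO3 (2% parasitemia, 2% hematocrit). They were mixed over silicone oil with buffer holding [3H]CQ (26 Ci/mmol) plus DEEA at 1 or 10 μM. Incubation was 1 h at 37 °C under 10% O2/6% CO2/84% N2, followed by 1 min centrifugation. Ratio = parasite [3H]CQ (infected minus uninfected cells) / same-volume buffer.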

[8] = Cytotoxicity against Chinese hamster ovary cells; assay type: cell-based, Cricetulus griseus
Outline: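 Cells were then exposed to graded drug concentrations for 48 h at 37 °C, 5% CO2. MTT (1 mg/mL in PBS) was added for 3 h, and formazan was dissolved in DMSO and read at 570/630 nm. IC50 came from nonlinear regression versus drug-free wells.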

Plasmodium falciparum [9] = experiment: Accumulation coefficient of chloroquine at 1 uM -10 uM of DEEA against Plasmodium falciparum W2; Range is from 15-101; assay type: functional; outline: as §1
Plasmodium falciparum [10] = experiment: Concentration required to reduce chloroquine IC50 by 50%; assay type: functional, organism-based; conditions: Plasmodium falciparum
Outline: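 Synergy isotopic microtest on sorbitol-synchronized W2 (Indochina) and 3D7 in RPMI 1640 with 10% human serum, HEPES/NaHCO3, parasitemia 0.5%, hematocrit 1.5%. CQ was combined with subinhibitory fixed DEEA concentrations, and 3H-hypoxanthine was added for 48 h at 37 °C under 10% O2/6% CO2/84% N2. Reversal IC50 is the DEEA concentration halving CQ IC50, found by nonlinear regression of log-dose/IC50.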

Plasmodium falciparum [11] = experiment: Accumulation coefficient of chloroquine at 1 uM-10 uM of DEEA against Plasmodium falciparum W2; Range is from 16-71; assay type: functional; outline: as §1
Plasmodium falciparum [12] = experiment: Accumulation coefficient of chloroquine at 1 uM-10 uM of DEEA against Plasmodium falciparum W2; Range is from 19-23; assay type: functional; outline: as §1
Plasmodium falciparum [13] = experiment: Percent reversal against Plasmodium falciparum W2 at 1 uM DEEA
Plasmodium falciparum [14] = experiment: Accumulation coefficient of chloroquine at 1 uM-10 uM of DEEA against Plasmodium falciparum W2; assay type: functional; outline: as §1
Plasmodium falciparum [15] = experiment: Accumulation coefficient of chloroquine at 1 uM-10 uM of DEEA against Plasmodium falciparum W2; Range is from 62-63; assay type: functional
Plasmodium falciparum [16] = experiment: Accumulation coefficient of chloroquine at 1 uM-10 uM of DEEA against Plasmodium falciparum W2; Range is from 18-16; assay type: functional

Row | SMILES | logD [1] | Reversal (Plasmodium falciparum [2]) | logP [3] | pKa [4] | IC50 (Plasmodium falciparum [5]) | HC50 [6] | Accumulation coefficient (Plasmodium falciparum [7]) | Cytotoxicity [8] | Accumulation coefficient (Plasmodium falciparum [9]) | IC50 (Plasmodium falciparum [10]) | Accumulation coefficient (Plasmodium falciparum [11]) | Accumulation coefficient (Plasmodium falciparum [12]) | Reversal (Plasmodium falciparum [13]) | Accumulation coefficient (Plasmodium falciparum [14]) | Accumulation coefficient (Plasmodium falciparum [15]) | Accumulation coefficient (Plasmodium falciparum [16])
1 | CC1C2c3ccccc3C(c3ccccc32)C1C(=O)Nc1ccccn1 (stereo unspecified) | 4.16 | 0% | 4.17 | 5.27 | 302 µM | 1827 µM | 15 | 205 µM | – | – | – | – | – | – | – | –
2 | CC1C2c3ccccc3C(c3ccccc32)C1C(=O)Nc1ccncc1 (stereo unspecified) | 3.85 | 21% | 3.85 | 5.27 | 833 µM | >2000 µM | – | > 500 µM | 101 | 1490 µM | – | – | – | – | – | –
3 | CN(C)CCNC1CC2c3ccccc3C1c1ccccc12 (stereo unspecified) | -1.5 | 63% | 3.17 | 9.48 | 8 µM | 644 µM | – | 695 µM | – | 0.8 µM | 71 | – | – | – | – | –
4 | CC1C2c3ccccc3C(c3ccccc32)C1C(=O)/N=C/N(C)C (stereo unspecified) | 3.26 | 0% | 3.26 | – | 51 µM | >2000 µM | – | > 2000 µM | – | 40 µM | – | 23 | – | – | – | –
5 | CC1C2c3ccccc3C(c3ccccc32)C1C(N)=O (stereo unspecified) | 2.89 | – | 2.89 | -0.89 | 41 µM | >2000 µM | – | > 2000 µM | – | 20 µM | – | – | 0% | 22 | – | –
6 | CCOC(=O)C1C2c3ccccc3C(c3ccccc32)C1N(C)C (stereo unspecified) | 3 | 0% | 3.6 | 7.48 | 34 µM | >2000 µM | – | > 2000 µM | – | 3.1 µM | – | – | – | – | 63 | –
7 | CN(C)C1C2c3ccccc3C(c3ccccc32)C1C(=O)O (stereo unspecified) | 0.1 | 0% | 2.7 | 8.3 | > 50 µM | >2000 µM | – | > 2000 µM | – | > 100 µM | – | – | – | – | – | 18
